Experimental data taken from ChEMBL document CHEMBL4368914, “Tricyclic Indazoles-A Novel Class of Selective Estrogen Receptor Degrader Antagonists” (J Med Chem, 2019).
In brackets after ≈: the same amount, converted by molar mass.

Key:
[1] = Fraction unbound in Alderley Park Han Wistar rat plasma by equilibrium dialysis; format: ADME, cell-free
Outline: (§1)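 Equilibrium dialysis from DMSO stock in 10% plasma, either Alderley Park Han Wistar rat plasma or human plasma.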

[2] = Fraction unbound in 10% human plasma by equilibrium dialysis; format: ADME, cell-free; details: 10% plasma; outline: as §1
[3] = AUC in dog at 1 mg/kg, po; format: ADME, organism-based, Canis lupus familiaris; details: in vivo
Outline: (§2)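 Single IV dose of 0.5 mg/kg and oral dose of 1 mg/kg in rat and dog. Both routes were formulated in 5% DMSO:95% hydroxypropyl β-cyclodextrin (30% w/v), at 1 mL/kg IV and 4 mL/kg PO.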

[4] = AUC in rat at 1 mg/kg, po; format: ADME, organism-based; details: in vivo; outline: as §2
Cytochrome P450 2D6 = Cytochrome P450 2D6 (Homo sapiens, UniProt P10635); test: Inhibition of CYP2D6 in human liver microsomes; format: ADME
Sequence of Cytochrome P450 2D6 (P10635 whole entry, canonical isoform): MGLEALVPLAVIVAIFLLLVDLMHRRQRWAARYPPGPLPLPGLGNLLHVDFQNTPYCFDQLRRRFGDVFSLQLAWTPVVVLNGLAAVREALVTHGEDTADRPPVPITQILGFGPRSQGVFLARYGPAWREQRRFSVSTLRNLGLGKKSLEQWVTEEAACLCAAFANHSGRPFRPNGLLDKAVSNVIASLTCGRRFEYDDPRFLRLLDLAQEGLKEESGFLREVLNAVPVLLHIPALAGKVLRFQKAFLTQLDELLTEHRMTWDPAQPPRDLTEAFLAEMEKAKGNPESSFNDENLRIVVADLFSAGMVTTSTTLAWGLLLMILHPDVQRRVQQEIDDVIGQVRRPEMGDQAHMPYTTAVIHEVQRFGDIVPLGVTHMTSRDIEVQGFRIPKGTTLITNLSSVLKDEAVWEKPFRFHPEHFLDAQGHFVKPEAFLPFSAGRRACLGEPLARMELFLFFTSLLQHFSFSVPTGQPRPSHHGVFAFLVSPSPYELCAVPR
Outline: (§3)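 High-throughput human liver microsome assay across a panel of five CYP isoforms, giving IC50.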

[5] = Efflux ratio of apparent permeability in human Caco2 cells at 10 uM; format: ADME, cell-based; details: Caco-2
Outline: (§4)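 Compound at 10 μM incubated on cultured Caco-2 or MDCK cells. Permeability was measured apical-to-basolateral and basolateral-to-apical, and efflux ratio was taken as (B to A)/(A to B).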

Cytochrome P450 2C19 = Cytochrome P450 2C19 (Homo sapiens, UniProt P33261); test: Inhibition of CYP2C19 in human liver microsomes; format: ADME; outline: as §3
Sequence of Cytochrome P450 2C19 (P33261 whole entry): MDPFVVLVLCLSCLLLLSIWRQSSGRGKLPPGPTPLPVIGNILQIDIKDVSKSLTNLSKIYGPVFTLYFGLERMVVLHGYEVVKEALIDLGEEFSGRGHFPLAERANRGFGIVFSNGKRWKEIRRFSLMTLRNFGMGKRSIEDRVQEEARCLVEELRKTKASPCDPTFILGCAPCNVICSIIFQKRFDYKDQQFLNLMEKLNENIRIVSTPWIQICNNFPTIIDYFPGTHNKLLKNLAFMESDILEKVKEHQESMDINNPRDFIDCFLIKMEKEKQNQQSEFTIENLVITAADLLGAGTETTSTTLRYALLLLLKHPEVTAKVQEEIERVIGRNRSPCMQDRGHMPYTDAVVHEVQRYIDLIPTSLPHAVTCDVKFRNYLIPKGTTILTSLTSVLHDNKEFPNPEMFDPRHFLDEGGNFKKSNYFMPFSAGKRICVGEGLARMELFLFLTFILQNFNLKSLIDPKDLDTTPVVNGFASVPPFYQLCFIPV

[6] = Fraction unbound in dog plasma by equilibrium dialysis; format: ADME, cell-free, Canis lupus familiaris
[7] = Clearance in dog at 0.5 mg/kg, iv or 1 mg/kg, po; format: ADME, organism-based, Canis lupus familiaris; details: in vivo; outline: as §2
[8] = Efflux ratio of apparent permeability in MDCK cells at 10 uM; format: ADME, cell-based, Canis lupus familiaris; details: dog; outline: as §4
[9] = Oral bioavailability in rat at 1 mg/kg; format: ADME, organism-based; details: in vivo; outline: as §2
[10] = Volume of distribution at steady state in dog at 0.5 mg/kg, iv or 1 mg/kg, po; format: ADME, organism-based, Canis lupus familiaris; details: in vivo, read-out: Vdss; outline: as §2
[11] = Oral bioavailability in dog at 1 mg/kg; format: ADME, organism-based, Canis lupus familiaris; details: in vivo; outline: as §2
[12] = Stability in pH 10 deuterated buffer assessed as compound remaining after 8 days by 1H NMR spectroscopy; format: physicochemical; details: pH 10, 192 h
Outline: (§5)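 Compound diluted from a 25 mM DMSO-d6 stock to a final 1 mM in each deuterated buffer. Followed by ¹H NMR (500 MHz, water suppression, 64 scans) and LC-MS at 0, 24, 72 and 192 h (8 days).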

[13] = Fraction unbound in mouse plasma by equilibrium dialysis; format: ADME, cell-free
[14] = Clearance in rat at 0.5 mg/kg, iv or 1 mg/kg, po; format: ADME, organism-based; details: in vivo; outline: as §2
[15] = Solubility of the compound in phosphate buffer at pH 7.4 after 24 hrs; format: physicochemical
Outline: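 Solubility in aqueous phosphate buffer at pH 7.4 after 24 h at 25 °C.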

[16] = Stability in pH 7.4 deuterated buffer assessed as compound remaining after 8 days by 1H NMR spectroscopy; format: physicochemical; details: pH 7.4, 192 h; outline: as §5
[17] = Half life in dog at 0.5 mg/kg, iv or 1 mg/kg, po; format: ADME, organism-based, Canis lupus familiaris; details: in vivo; outline: as §2
[18] = Volume of distribution at steady state in rat at 0.5 mg/kg, iv or 1 mg/kg, po; format: ADME, organism-based; details: in vivo, read-out: Vdss; outline: as §2
Estrogen receptor [19] = molecular target: T1, Estrogen receptor (Homo sapiens, UniProt P03372); test: Induction of ERalpha degradation in human MCF7 cells after 18 to 24 hrs by in multiplexed cell assay; format: cell-based
T1 sequence (P03372 whole entry): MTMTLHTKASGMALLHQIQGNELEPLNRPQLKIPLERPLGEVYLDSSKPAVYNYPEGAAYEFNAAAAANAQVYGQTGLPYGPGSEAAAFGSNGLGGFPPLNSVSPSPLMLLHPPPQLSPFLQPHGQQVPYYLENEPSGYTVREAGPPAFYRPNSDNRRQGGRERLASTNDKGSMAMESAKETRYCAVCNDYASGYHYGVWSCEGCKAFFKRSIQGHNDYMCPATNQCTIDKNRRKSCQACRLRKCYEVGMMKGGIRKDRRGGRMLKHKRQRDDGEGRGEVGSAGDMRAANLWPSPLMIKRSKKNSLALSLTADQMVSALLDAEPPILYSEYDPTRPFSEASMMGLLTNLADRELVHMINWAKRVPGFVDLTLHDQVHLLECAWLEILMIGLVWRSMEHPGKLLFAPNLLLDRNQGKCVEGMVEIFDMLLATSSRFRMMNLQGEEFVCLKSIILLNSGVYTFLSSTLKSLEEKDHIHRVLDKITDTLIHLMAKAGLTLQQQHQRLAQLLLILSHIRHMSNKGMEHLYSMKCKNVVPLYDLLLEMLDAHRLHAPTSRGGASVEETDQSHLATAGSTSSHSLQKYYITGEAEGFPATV
Outline: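 MCF-7 cells were kept at 37 °C, 5% CO₂ in phenol red-free RPMI1640 with 5% charcoal-stripped FCS and 2 mmol/L glutamine. Compounds came from 10 mmol/L DMSO stocks.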

[20] = Stability in pH 4 deuterated buffer assessed as compound remaining after 8 days by 1H NMR spectroscopy; format: physicochemical; details: pH 4, 192 h; outline: as §5
[21] = Intrinsic clearance in dog hepatocytes assessed per million cells; format: ADME, cell-based, Canis lupus familiaris, Hepatocyte; details: read-out: CLH
Outline: (§6)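 Rate of metabolism (µl/min/10⁶ cells) measured from DMSO stock in isolated hepatocytes diluted to 1x10⁶ cells/mL.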

[22] = Half life in rat at 0.5 mg/kg, iv or 1 mg/kg, po; format: ADME, organism-based; details: in vivo; outline: as §2
[23] = Apparent permeability in MDCK cells at 10 uM; format: ADME, cell-based, Canis lupus familiaris; details: dog; outline: as §4
[24] = Apparent permeability in human Caco2 cells at 10 uM; format: ADME, cell-based; details: Caco-2; outline: as §4
[25] = Intrinsic clearance in rat hepatocytes assessed per million cells; format: ADME, cell-based, Hepatocyte; details: read-out: CLH; outline: as §6
[26] = Intrinsic clearance in human hepatocytes assessed per million cells; format: ADME, cell-based, Hepatocyte; details: read-out: CLH; outline: as §6
[27] = Lipophilicity, log D of the compound at pH 7.4 by shake flask method; format: physicochemical; details: buffer
Outline: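 Shake-flask measurement of logD at pH 7.4.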

Estrogen receptor [28] = molecular target: T1, Estrogen receptor; test: Binding affinity to recombinant human GST-tagged ERalpha LBD expressed in baculovirus-infected insect cells by lantha screen assay
Cytochrome P450 1A2 = molecular target: T2, Cytochrome P450 1A2 (Homo sapiens, UniProt P05177); test: Inhibition of CYP1A2 in human liver microsomes; format: ADME; outline: as §3
T2 sequence (P05177 whole entry): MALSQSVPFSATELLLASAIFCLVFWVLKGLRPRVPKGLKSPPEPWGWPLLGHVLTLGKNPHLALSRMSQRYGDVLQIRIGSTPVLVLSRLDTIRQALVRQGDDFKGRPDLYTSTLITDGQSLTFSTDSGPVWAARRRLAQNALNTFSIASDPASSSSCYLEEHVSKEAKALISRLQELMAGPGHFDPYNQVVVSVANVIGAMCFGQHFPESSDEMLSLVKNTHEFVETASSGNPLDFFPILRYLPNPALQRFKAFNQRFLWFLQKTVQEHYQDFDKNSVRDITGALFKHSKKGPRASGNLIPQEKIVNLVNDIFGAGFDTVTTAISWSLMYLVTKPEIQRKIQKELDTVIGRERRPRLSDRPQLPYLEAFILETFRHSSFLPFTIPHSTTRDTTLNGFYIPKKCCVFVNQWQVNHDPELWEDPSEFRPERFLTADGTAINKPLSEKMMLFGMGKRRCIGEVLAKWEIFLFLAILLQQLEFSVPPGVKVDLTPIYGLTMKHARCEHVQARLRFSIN

[29] = Glutathione reactivity in human liver microsomes assessed as GSH trapping ratio of compound to clozapine; format: ADME, Microsome
Outline: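 Glutathione trapping in human liver microsomes, expressed as a ratio to clozapine.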

[30] = molecular target: Voltage-gated inwardly rectifying potassium channel KCNH2 (Homo sapiens, UniProt Q12809); test: Inhibition of human ERG by plate based planar patch clamp assay
Sequence of Voltage-gated inwardly rectifying potassium channel KCNH2 (Q12809 whole entry): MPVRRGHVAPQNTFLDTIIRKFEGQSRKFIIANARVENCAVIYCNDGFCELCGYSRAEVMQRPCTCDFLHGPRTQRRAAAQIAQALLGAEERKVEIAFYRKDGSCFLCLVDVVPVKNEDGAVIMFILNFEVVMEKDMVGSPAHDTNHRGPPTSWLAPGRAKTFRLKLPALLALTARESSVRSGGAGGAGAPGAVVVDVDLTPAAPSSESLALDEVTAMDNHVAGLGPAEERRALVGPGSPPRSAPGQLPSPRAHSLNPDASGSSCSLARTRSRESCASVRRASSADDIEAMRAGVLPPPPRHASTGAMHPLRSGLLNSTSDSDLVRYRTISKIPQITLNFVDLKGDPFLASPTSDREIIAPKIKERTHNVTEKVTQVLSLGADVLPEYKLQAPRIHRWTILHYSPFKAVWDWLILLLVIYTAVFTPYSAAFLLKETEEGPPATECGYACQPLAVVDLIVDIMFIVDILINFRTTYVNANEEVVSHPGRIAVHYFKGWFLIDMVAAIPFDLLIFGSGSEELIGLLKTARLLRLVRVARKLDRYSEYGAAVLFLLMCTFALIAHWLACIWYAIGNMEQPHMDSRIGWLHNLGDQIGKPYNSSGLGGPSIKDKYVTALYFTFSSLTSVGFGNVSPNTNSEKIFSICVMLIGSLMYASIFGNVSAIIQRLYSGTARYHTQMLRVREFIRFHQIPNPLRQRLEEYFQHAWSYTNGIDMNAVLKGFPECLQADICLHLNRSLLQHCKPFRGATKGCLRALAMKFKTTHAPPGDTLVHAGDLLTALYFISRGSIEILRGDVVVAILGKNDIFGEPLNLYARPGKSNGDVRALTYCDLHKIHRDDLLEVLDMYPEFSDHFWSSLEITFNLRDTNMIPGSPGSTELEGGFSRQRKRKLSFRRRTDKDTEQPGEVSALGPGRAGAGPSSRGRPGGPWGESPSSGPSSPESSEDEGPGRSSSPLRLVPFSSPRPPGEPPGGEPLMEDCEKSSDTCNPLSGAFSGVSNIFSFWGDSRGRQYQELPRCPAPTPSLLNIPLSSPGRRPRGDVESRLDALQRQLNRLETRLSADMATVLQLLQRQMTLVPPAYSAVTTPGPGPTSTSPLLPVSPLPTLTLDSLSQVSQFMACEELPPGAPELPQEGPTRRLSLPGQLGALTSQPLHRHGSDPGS

Cytochrome P450 3A4 = Cytochrome P450 3A4 (Homo sapiens, UniProt P08684); test: Inhibition of CYP3A4 in human liver microsomes; format: ADME; outline: as §3
Sequence of Cytochrome P450 3A4 (P08684 whole entry): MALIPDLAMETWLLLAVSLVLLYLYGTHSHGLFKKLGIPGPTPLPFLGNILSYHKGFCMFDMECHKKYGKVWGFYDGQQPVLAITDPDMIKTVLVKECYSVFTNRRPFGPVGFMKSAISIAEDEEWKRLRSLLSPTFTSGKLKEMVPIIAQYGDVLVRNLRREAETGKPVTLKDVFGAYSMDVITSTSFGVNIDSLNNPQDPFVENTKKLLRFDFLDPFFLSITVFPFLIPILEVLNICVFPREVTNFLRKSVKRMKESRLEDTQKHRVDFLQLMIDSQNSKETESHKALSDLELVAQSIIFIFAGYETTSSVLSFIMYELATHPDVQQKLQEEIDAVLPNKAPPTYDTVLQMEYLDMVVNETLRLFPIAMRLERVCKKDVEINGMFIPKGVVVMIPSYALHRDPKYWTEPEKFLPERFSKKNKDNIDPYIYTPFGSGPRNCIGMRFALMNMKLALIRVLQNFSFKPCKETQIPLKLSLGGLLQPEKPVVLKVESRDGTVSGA

Cytochrome P450 2C9 = Cytochrome P450 2C9 (Homo sapiens, UniProt P11712); test: Inhibition of CYP2C9 in human liver microsomes; format: ADME; outline: as §3
Sequence of Cytochrome P450 2C9 (P11712 whole entry): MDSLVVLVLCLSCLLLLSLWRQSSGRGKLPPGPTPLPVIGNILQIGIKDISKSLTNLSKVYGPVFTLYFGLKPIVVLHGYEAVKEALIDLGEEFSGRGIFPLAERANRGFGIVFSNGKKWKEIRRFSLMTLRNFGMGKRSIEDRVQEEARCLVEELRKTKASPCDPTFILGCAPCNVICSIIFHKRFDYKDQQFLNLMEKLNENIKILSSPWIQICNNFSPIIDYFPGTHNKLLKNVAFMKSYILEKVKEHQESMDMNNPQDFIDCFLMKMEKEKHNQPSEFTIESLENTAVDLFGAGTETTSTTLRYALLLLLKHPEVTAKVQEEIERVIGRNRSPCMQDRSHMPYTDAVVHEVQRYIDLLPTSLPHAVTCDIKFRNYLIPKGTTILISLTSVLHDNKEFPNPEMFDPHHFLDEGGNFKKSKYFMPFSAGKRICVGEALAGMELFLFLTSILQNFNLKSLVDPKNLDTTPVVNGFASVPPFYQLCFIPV

Row | SMILES | fraction unbound [1] | fraction unbound [2] | AUC [3] [µM·h] | AUC [4] [µM·h] | IC50 (Cytochrome P450 2D6) [µM] | efflux ratio at 10 µM [5] | IC50 (Cytochrome P450 2C19) [µM] | fraction unbound [6] | clearance [7] [mL/min/kg] | efflux ratio at 10 µM [8] | bioavailability [9] [%] | Vd [10] [L/kg] | bioavailability [11] [%] | fraction unbound [13] | clearance [14] [mL/min/kg] | solubility at 24 h [15] [µM] | half-life [17] [h] | Vd [18] [L/kg] | IC50 (Estrogen receptor [19]) [µM] | hepatocyte CLint [21] [µL/min/1e6 cells] | also measured
1 | COc1cc(/C=C/C(=O)O)ccc1[C@@H]1c2ccc3[nH]ncc3c2C[C@@H](C)N1CC(C)(F)F | 0.022 | 0.0092 | 6.6 | 0.21 | > 30 | 2.2 | > 30 | 0.0087 | 2.8 | 1.7 | 51 | 0.36 | 45 | 0.012 | 32 | 810 (≈ 358 µg/mL) | 6.8 | 1 | 0.001 | 9.6 | Stability [12]: Stable; Stability [16]: Stable; Stability [20]: Stable; half-life [22]: 1.3 h; Papp at 10 µM [23]: 8.4 ×10⁻⁶ cm/s; Papp at 10 µM [24]: 6.2 ×10⁻⁶ cm/s; hepatocyte CLint [25]: 18 µL/min/1e6 cells; hepatocyte CLint [26]: 5 µL/min/1e6 cells; logD [27]: 2.5; IC50 (Estrogen receptor [28]): 0.001 µM; IC50 (Cytochrome P450 1A2): > 30 µM; Ratio [29]: < 0.04
2 | C[C@@H]1Cc2c(ccc3[nH]ncc23)[C@@H](c2c(F)cc(/C=C/C(=O)O)cc2F)N1CC(C)(F)F | 0.013 | 0.011 | 3 | 0.57 | > 30 | 2.6 | > 30 | 0.0062 | 5.4 | 1.3 | 16 | 0.63 | 36 | 0.021 | 26 | 760 (≈ 340 µg/mL) | 4.8 | 1.6 | 0.000398 | 7.1 | IC50 [30]: > 100 µM; IC50 (Cytochrome P450 3A4): > 30 µM; half-life [22]: 3.7 h; Papp at 10 µM [23]: 10 ×10⁻⁶ cm/s; Papp at 10 µM [24]: 5.8 ×10⁻⁶ cm/s; hepatocyte CLint [25]: 18 µL/min/1e6 cells; IC50 (Cytochrome P450 2C9): 6.6 µM; hepatocyte CLint [26]: 8 µL/min/1e6 cells; logD [27]: 2.3; IC50 (Estrogen receptor [28]): 0.000398 µM; IC50 (Cytochrome P450 1A2): > 30 µM; Ratio [29]: < 0.04
